ChEMBL document CHEMBL1157640, “Exploration of inhibitors for diaminopimelate aminotransferase” (Bioorg Med Chem, 2010)
Calls of active or inactive are those of the source. No cut-off for these calls is given here.

Legend:
[1] = biological target: LL-diaminopimelate aminotransferase, chloroplastic (Arabidopsis thaliana) (UniProt Q93ZN9); experiment: Inhibition of Arabidopsis thaliana LL-DAP-AT expressed in Escherichia coli at 10 uM by aminobenzaldehyde-based assay
Outline: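 Robotic 96-well screen against C-terminal His6-tagged A. thaliana LL-DAP-AT (0.0043 mg/mL final) in 100 mM HEPES-KOH pH 7.6, with 8.5 mM 2-oxoglutarate, 7 mM OAB and 2.0 mM LL-DAP final. Inhibitor 10 µM final in DMSO, assuming MW 500. Absorbance at 440 nm read in triplicate before enzyme addition and after 3 h at room temperature. Activity taken relative to no-inhibitor wells; no-enzyme wells served as blank.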

[2] = biological target: LL-diaminopimelate aminotransferase, chloroplastic (Arabidopsis thaliana, UniProt Q93ZN9); experiment: Inhibition of Arabidopsis thaliana LL-DAP-AT expressed in Escherichia coli by aminobenzaldehyde-based assay
Chain of LL-diaminopimelate aminotransferase, chloroplastic (Q93ZN9 whole entry): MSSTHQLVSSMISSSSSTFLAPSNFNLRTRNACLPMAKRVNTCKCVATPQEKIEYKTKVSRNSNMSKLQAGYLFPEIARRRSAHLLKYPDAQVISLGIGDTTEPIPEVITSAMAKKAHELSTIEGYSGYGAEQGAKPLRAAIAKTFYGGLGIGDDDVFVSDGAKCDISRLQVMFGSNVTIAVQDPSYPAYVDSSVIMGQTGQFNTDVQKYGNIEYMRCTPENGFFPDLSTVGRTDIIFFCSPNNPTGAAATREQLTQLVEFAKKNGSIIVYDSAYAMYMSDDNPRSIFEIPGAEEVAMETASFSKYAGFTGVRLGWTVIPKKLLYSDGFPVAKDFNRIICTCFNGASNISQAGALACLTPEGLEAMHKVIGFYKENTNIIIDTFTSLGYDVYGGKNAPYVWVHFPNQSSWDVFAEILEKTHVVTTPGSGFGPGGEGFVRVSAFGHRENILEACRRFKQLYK
Outline: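 His6-tagged A. thaliana LL-DAP-AT (0.0043 mg/mL final) in 1 mL cuvettes with 100 mM HEPES-KOH pH 7.6, 8.5 mM 2-OG, 7 mM OAB and 2.0 mM LL-DAP. Inhibitor at 5–200 µM final, added in 50 µL DMSO. A440 followed for 200 min, read every 2 min.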

[3] = biological target: LL-diaminopimelate aminotransferase, chloroplastic (Arabidopsis thaliana) (UniProt Q93ZN9); experiment: Inhibition of Arabidopsis thaliana LL-DAP-AT expressed in Escherichia coli assessed as time independent type of inhibition by aminobenzaldehyde-based assay
Outline: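 Enzyme (100 µL) and inhibitor (50 µL) were preincubated for six different times, then added to 850 µL of OAB-coupled substrate buffer. Inhibitor level was chosen from the IC50. A440 recorded as in the IC50 assay, with positive and no-enzyme controls. Time independence was judged by whether percent inhibition changed with preincubation time.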

[4] = tested on: Salmonella typhimurium; experiment: Antimicrobial activity against Salmonella Typhimurium ATCC 23564 at <200 ug/mL; format: functional, organism-based; settings: Salmonella enterica subsp. enterica serovar Typhimurium
Outline: (§1)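 Soft agar overlay (0.75% w/v) seeded with 1% overnight culture of indicator strain, poured over 1.5% w/v solid agar; LB medium for Gram-negative, M17 for Gram-positive. 10 µL of test solution spotted and air-dried, with solvent controls (acetonitrile or methanol). Incubated overnight, 37 °C Gram-negative, 30 °C Gram-positive; scored for growth-inhibition halos.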

[5] = tested on: Escherichia coli; experiment: Antimicrobial activity against Escherichia coli DH5alpha at <200 ug/mL; format: functional, organism-based; outline: as §1
[6] = tested on: Staphylococcus aureus; experiment: Antimicrobial activity against Staphylococcus aureus ATCC 25923 at <200 ug/mL; format: functional, organism-based; outline: as §1
[7] = tested on: Pseudomonas aeruginosa; experiment: Antimicrobial activity against Pseudomonas aeruginosa ATCC 15442 at <200 ug/mL; format: functional, organism-based; outline: as §1
[8] = tested on: Carnobacterium divergens; experiment: Antimicrobial activity against Carnobacterium divergens LV13 at <200 ug/mL; format: functional, organism-based; outline: as §1
[9] = biological target: LL-diaminopimelate aminotransferase, chloroplastic (Arabidopsis thaliana) (UniProt Q93ZN9); experiment: Inhibition of Arabidopsis thaliana LL-DAP-AT expressed in Escherichia coli assessed as time dependent type of inhibition by aminobenzaldehyde-based assay
Outline: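 Recombinant C-terminal His6-tagged enzyme (0.043 mg/mL, 100 µL) preincubated with 50 µL inhibitor (stock chosen from IC50 measurements) for six different times. Mixture then added to 850 µL substrate buffer: 100 mM HEPES-KOH pH 7.6, 2-oxoglutarate, 2-aminobenzaldehyde, racemic DAP. Absorbance at 440 nm recorded for 200 min. Percentage inhibition compared across preincubation times; no-inhibitor and no-enzyme controls included.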

Chain of LL-diaminopimelate aminotransferase, chloroplastic (Arabidopsis thaliana) (Q93ZN9 whole entry): as above

Structure (SMILES)	inhibition [1]	IC50 ([2]; read-out: IC50)	also measured
N=C1NC(=O)/C(=C/c2ccc(-c3ccc([N+](=O)[O-])cc3Br)o2)S1	13%	85 µM	
CCOC(=O)C1=C(Nc2ccc([N+](=O)[O-])cc2)S/C(=C\c2ccc(N(C)C)cc2)C1=O	19%	141 µM	
O=C(N/N=C/c1ccc(F)cc1)c1cc(-c2ccc3ccccc3c2)n[nH]1	14%	161 µM	
COc1ccc(/C=C2\SC(=S)N(NC(C)=O)C2=O)cc1		> 200 µM	
COc1ccc(OC)c(Nc2nc3ccccc3nc2NS(=O)(=O)c2cccc([N+](=O)[O-])c2)c1	13%	153 µM	
C=CCN1C(=O)/C(=C\c2cc3ccccc3n2Cc2ccc([N+](=O)[O-])cc2)C(=O)NC1=S	33%	69 µM	
C/C(=N\NC(=O)c1cc(C2CC2)n[nH]1)c1ccc(C)cc1	14%	> 200 µM	
CC(=O)NN1C(=O)/C(=C/c2ccccc2)SC1=S			IC50 [2]: Not Active
Cc1nc(C)c(C(=O)/C=C2/Nc3ccccc3NC2=O)s1	18%	56 µM	
CC(=O)/N=C1\NC(=O)/C(=C/c2ccc(-c3ccc([N+](=O)[O-])cc3)o2)S1	52%	78 µM	
Cc1ccc(N2C(=O)/C(=C\c3cc4ccccc4[nH]3)C(=O)NC2=S)cc1	16%	164 µM	
COc1cc(OC)c(OC)cc1/C=N/n1c(S)nnc1-c1ccc(C)cc1	18%	> 200 µM	
Cc1ccsc1/C=C1\SC(=S)N(CC2CCCO2)C1=O (stereo unspecified)	14%	> 200 µM	
Cc1[nH]n(-c2ccccc2)c(=O)c1C=C1C(=O)N(C)C(=O)N(C)C1=O	20%	45 µM	inhibition [3]: Active
COc1cc(-c2nnc(SCC(=O)c3ccc(F)cc3)n2-c2ccccc2)cc(OC)c1OC	14%	> 200 µM	
COc1ccc(N2C(=O)NC(=O)/C(=C/c3ccc(-c4cccc(Cl)c4)o3)C2=O)cc1	20%	42 µM	
C=C(C)COc1ccc2c(c1)oc(=O)c1cc(OC)ccc12	25%	> 200 µM	
O=C1NC(=S)N(c2cccc(Br)c2)C(=O)/C1=C\c1ccco1	17%	> 200 µM	
C=CCN1C(=O)/C(=C\c2cc3ccccc3n2C)C(=O)NC1=S	35%	75 µM	
CCN1C(=O)/C(=C/c2ccc(Cl)cc2)SC1=S		200 µM	
CCOC(=O)C1=C(Nc2ccc(OC)cc2)S/C(=C\c2ccc(N(C)C)cc2)C1=O	22%	> 200 µM	
CCN1C(=O)/C(=C/c2ccc(OC)cc2)SC1=S		> 200 µM	

Structure (SMILES)	inhibition [1]	IC50 ([2]; read-out: IC50)	also measured
O=C1NC(=S)S/C1=C\c1ccccc1[N+](=O)[O-]			IC50 [2]: Not Active
COc1ccc(/C=C2\SC(=S)NC2=O)cc1I	29%	180 µM	
CCN1C(=O)/C(=C/c2ccccc2)SC1=S		> 200 µM	
N/C(=N\[N+](=O)[O-])N/N=C\c1ccc(-c2cccc([N+](=O)[O-])c2)o1	13%	> 200 µM	
COc1ccccc1N1C(=O)/C(=C\c2cc3ccccc3n2Cc2ccccc2)C(=O)NC1=S	20%	62 µM	
O=C(Cn1c(/C=C2/C(=O)NC(=O)N(c3cccc(F)c3)C2=O)cc2ccccc21)Nc1ccccc1	18%	52 µM	
Cc1ccc(C2=NC(=O)/C(=C/c3cc4c(cc3Br)OCO4)S2)cc1	13%	130 µM	
CC(=O)NN1C(=O)/C(=C/c2ccc(-c3ccc([N+](=O)[O-])cc3)o2)SC1=S		73 µM	
CC(=O)NN1C(=O)/C(=C/c2ccc(Cl)cc2)SC1=S			IC50 [2]: Not Active
C=CCN1C(=O)/C(=C2/C(=O)N(S(=O)(=O)c3ccc(OC)cc3)c3ccccc32)SC1=S	18%	194 µM	
CCN1C(=O)/C(=C/c2cc(Cc3ccccc3Cl)ccc2O)SC1=S	13%	46 µM	inhibition [3]: Active
NNC(=O)c1cc2ccccc2cc1NS(=O)(=O)c1ccccc1	33%	5 µM	inhibition [4]: inactive; inhibition [5]: inactive; inhibition [6]: inactive; inhibition [7]: inactive; inhibition [8]: inactive
COc1ccc(/C=C2/C=C(c3ccccc3)OC2=O)c(OC)c1	14%	159 µM	
Cc1ccc(S(=O)(=O)N2C(=O)/C(=C3\SC(=S)NC3=O)c3ccccc32)cc1	25%	70 µM	
CCN1C(=O)/C(=C/c2ccccc2O)SC1=S		> 200 µM	
O/C(=C\c1nc2ccccc2nc1O)c1cccs1	15%	31 µM	
Cc1ccc(NC(=O)/C(C#N)=C/c2ccc(N(C)C)o2)cc1C	14%	> 200 µM	
C=CCN1C(=O)NC(=O)/C(=C/c2ccc(-c3ccc(C(=O)OCC)cc3)o2)C1=O	16%	> 200 µM	
O=C1/C(=C/c2cn(-c3ccccc3)nc2-c2cccs2)SC(=S)N1C1CCS(=O)(=O)C1 (stereo unspecified)	13%	117 µM	
CC(=O)c1ccc(Nc2nc(-c3cc4ccccc4oc3=O)cs2)cc1	16%	> 200 µM	
Cc1ccc(OCCn2c(C=C3C(=O)NC(=O)NC3=O)cc3ccccc32)cc1C	28%	99 µM	
Cc1c(C(=O)NC(=S)Nc2ccc3oc(-c4ccccc4Cl)nc3c2)oc2ccccc12	19%	83 µM	

Structure (SMILES)	inhibition [1]	IC50 ([2]; read-out: IC50)	also measured
Cc1cc(C=C2C(=O)NC(=S)NC2=O)c(C)n1C	15%	25 µM	inhibition [4]: inactive; inhibition [3]: Active; inhibition [5]: inactive; inhibition [6]: inactive; inhibition [7]: inactive; inhibition [8]: inactive
O=C1NC(=S)S/C1=C\c1cccc2ccccc12			IC50 [2]: Not Active
COc1ccc(/C=C2\SC(=S)N(N)C2=O)cc1		155 µM	
Cc1ccc(N2C(=O)/C(=C\c3cc4ccccc4n3CC(=O)O)C(=O)N(C)C2=O)cc1	17%	37 µM	
CC(=O)NN1C(=O)/C(=C/c2ccc(Br)o2)SC1=S	13%	41 µM	inhibition [3]: Active
COc1ccc(/C=C2\SC(=S)NC2=O)cc1		142 µM	
O=C1OC(c2ccccc2Cl)=N/C1=C/c1ccc(OC(=O)c2ccccc2Cl)c(O)c1	30%	81 µM	
CN1C(=O)/C(=C/c2cc3ccccc3n2CC(=O)O)C(=O)N(c2ccc(Cl)cc2)C1=O	14%	65 µM	
O=C(N/N=C/c1ccc(O)cc1O)c1[nH]c2ccc([N+](=O)[O-])cc2c1-c1ccccc1	15%	45 µM	
O=C(Cn1c(/C=C2/C(=O)NC(=S)N(c3ccccc3)C2=O)cc2ccccc21)Nc1ccccc1	45%	33 µM	inhibition [9]: Active
O=C1OC(c2ccccc2)=C/C1=N\Nc1ccccc1C(=O)O	16%	39 µM	inhibition [4]: inactive; inhibition [3]: Active; inhibition [5]: inactive; inhibition [6]: inactive; inhibition [7]: inactive; inhibition [8]: inactive
COc1ccc(C=C2C(=O)NC(=S)NC2=O)cc1OCc1ccccc1Cl	48%	121 µM	
O=C1NC(=S)S/C1=C\c1ccc(Cl)cc1		> 200 µM	
CCN1C(=O)/C(=C/c2cccc3ccccc23)SC1=S		200 µM	
NN1C(=O)/C(=C/c2ccc(Cl)cc2)SC1=S			IC50 [2]: Not Active
O=C1NC(=S)S/C1=C\c1ccccc1O		> 200 µM	
NN1C(=O)/C(=C/c2ccccc2)SC1=S			IC50 [2]: Not Active
Cc1ccsc1/C=C1\SC(=S)N(C(C)c2ccccc2)C1=O (stereo unspecified)	13%	127 µM	
CN(C)c1ccc(/C=C2\SC(=S)NC2=O)cc1		127 µM	
CN1C(=O)C(=Cc2cccn2-c2cccc([N+](=O)[O-])c2)C(=O)N(C)C1=O	13%	> 200 µM	
